This is an account of results in ChEMBL document CHEMBL1133996, “The synthesis of pseudomycin C' via a novel acid promoted side-chain deacylation of pseudomycin A” (2001).

Each structure is given as a SMILES string. ≈ marks a conversion by molar mass, not a printed value.

Type in all cases: functional
The subject of one experiment is Aspergillus fumigatus. The experiment can be described thus: Minimum inhibitory concentration tested in vitro against Aspergillus fumigatus. Put shortly: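 A. fumigatus broth microdilution: spores teased from mycelia grown on potato dextrose agar into 0.1% Tween 80/saline, adjusted to 1 × 10^5 spores/mL in Sabouraud broth. Compounds from DMSO, starting at 20 µg/mL, serial 2-fold dilutions.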

The subject of the next experiment is Candida albicans. The experiment in a line: Minimum inhibitory concentration tested in vitro against Candida albicans. Put shortly: (§1)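 Robotic broth microdilution: DMSO stocks diluted in broth to a starting 20 µg/mL, serial 2-fold dilutions. Yeasts grown on Sabouraud dextrose agar, 35°C, 24 h, suspended in saline and adjusted to 1 × 10^5 conidia/mL in Sabouraud dextrose broth (hemacytometer count).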

For another experiment, the system named is Cryptococcus neoformans. The experiment can be described thus: Minimum inhibitory concentration tested in vitro against Cryptococcus neoformans. The procedure, abridged:
as §1

Experiment [1] has as its system Mus musculus. The experiment can be described thus: Effective dose against Candida albicans tested in infected mice on intraperitoneal administration. The settings on record: ip. Put shortly: (§2)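 C. albicans systemic infection in mice: 2 × 10^6 blastoconidia iv (0.1 mL, lateral tail vein). Dosed ip (0.2 mL) at 0, 4, 24 and 48 h post-infection at 20, 10 and 5.0 mg/kg, six mice per level, in 4.0% hydroxypropyl β cyclodextrin/sodium acetate pH 7.0/1.75% dextrose; vehicle-dosed infected controls (10). Morbidity/mortality followed 7 days; ED50 by Reed–Muench.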

Another experiment deals with Histoplasma capsulatum. The experiment in a line: Minimum inhibitory concentration tested in vitro against Histoplasma capsulatum. Put shortly: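 Robotic broth microdilution. Compounds dissolved in 100% DMSO, diluted in broth to start at 20 µg/mL in the first wells after inoculum, then serial 2-fold dilutions. Conidia suspended in saline and adjusted to 1 × 10^5 conidia/mL in Sabouraud dextrose broth. Incubated 48 h at 35 °C in ambient air. MIC = lowest concentration inhibiting 90–100% of visible growth vs untreated controls.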

In a further experiment the test system is Candida parapsilosis. The experiment in a line: Minimum inhibitory concentration tested in vitro against Candida parapsilosis. Put shortly: as §1
Experiment [2] relates to Mus musculus. The experiment can be described thus: Effective dose administered intraperitoneally against Candida albicans infected mice. The settings on record: ip. Put shortly:
as §2

Setting [3] is: Aspergillus fumigatus, read-out: MIC.
Setting [4] is: Candida albicans, read-out: MIC.
[5] abbreviates: Cryptococcus neoformans, read-out: MIC.
The mark [6] stands for this setting: Histoplasma capsulatum, read-out: MIC.
Where [7] appears, read: Lodderomyces parapsilosis, read-out: MIC.

For `C/C=C1/NC(=O)[C@H]([C@H](C)O)NC(=O)[C@H](CCN)NC(=O)[C@H](CCCCN)NC(=O)[C@H](CC(=O)O)NC(=O)[C@@H](CCN)NC(=O)[C@@H](NC(=O)CC(O)C(O)CCCCCCCCCC)COC(=O)[C@H]([C@H](O)CCl)NC(=O)[C@H]([C@H](O)C(=O)O)NC1=O` (stereo not given in full), the minimal inhibitory concentration (MIC) came out at 10 µg/mL (≈ 8.17 µM) in the experiment with Aspergillus fumigatus (setting [3]), 0.625 µg/mL (≈ 0.511 µM) with Candida albicans (setting [4]) and 0.078 µg/mL (≈ 0.0637 µM) with Cryptococcus neoformans (setting [5]). The same molecule had an ED50 in the experiment with Mus musculus [1] of 7.1 mg/kg.

As to `C/C=C1/NC(=O)[C@H]([C@H](C)O)NC(=O)[C@H](CCN)NC(=O)[C@H](CCCCN)NC(=O)[C@H](CC(=O)O)NC(=O)[C@@H](CCN)NC(=O)[C@@H](NC(=O)CCCCCCCCCCCCCCC)COC(=O)[C@H]([C@H](O)CCl)NC(=O)[C@H]([C@H](O)C(=O)O)NC1=O`, the MIC turned out to be 10 µg/mL (≈ 8.2 µM) with Histoplasma capsulatum (setting [6]), 10 µg/mL (≈ 8.2 µM) with Candida albicans (setting [4]), 10 µg/mL (≈ 8.2 µM) with Candida parapsilosis (setting [7]) and 1.25 µg/mL (≈ 1.02 µM) in the experiment with Cryptococcus neoformans (setting [5]).

With `C/C=C1/NC(=O)[C@H]([C@H](C)O)NC(=O)[C@H](CCN)NC(=O)[C@H](CCCCN)NC(=O)[C@H](CC(=O)O)NC(=O)[C@@H](CCN)NC(=O)[C@@H](NC(=O)C[C@@H](O)CCCCCCCCCCCCC)COC(=O)[C@H]([C@H](O)CCl)NC(=O)[C@H]([C@H](O)C(=O)O)NC1=O`, the minimum inhibitory concentration (MIC) with Histoplasma capsulatum (setting [6]) amounted to 5 µg/mL (≈ 4.05 µM); in the experiment on Aspergillus fumigatus (setting [3]), 20 µg/mL (≈ 16.2 µM); with Candida albicans (setting [4]), 5 µg/mL (≈ 4.05 µM); in the experiment on Candida parapsilosis (setting [7]), 5 µg/mL (≈ 4.05 µM); with Cryptococcus neoformans (setting [5]) it was 5 µg/mL (≈ 4.05 µM).

As to `C/C=C1/NC(=O)[C@H]([C@H](C)O)NC(=O)[C@H](CCN)NC(=O)[C@H](CCCCN)NC(=O)[C@H](CC(=O)O)NC(=O)[C@@H](CCN)NC(=O)[C@@H](NC(=O)CC(O)CCCCCCCCC)COC(=O)[C@H]([C@H](O)CCl)NC(=O)[C@H]([C@H](O)C(=O)O)NC1=O` (stereo not given in full), the minimal inhibitory concentration (MIC) is above 20 µg/mL in the experiment on Aspergillus fumigatus (setting [3]), 10 µg/mL (≈ 8.48 µM) with Candida albicans (setting [4]) and 1.25 µg/mL (≈ 1.06 µM) in the experiment with Cryptococcus neoformans (setting [5]).

As for `C/C=C1/NC(=O)[C@H]([C@H](C)O)NC(=O)[C@H](CCN)NC(=O)[C@H](CCCCN)NC(=O)[C@H](CC(=O)O)NC(=O)[C@@H](CCN)NC(=O)[C@@H](NC(=O)CC(O)C(O)CCCCCCCCCCCC)COC(=O)[C@H]([C@H](O)CCl)NC(=O)[C@H]([C@H](O)C(=O)O)NC1=O` (stereo not given in full), the minimum inhibitory concentration (MIC) in the experiment on Aspergillus fumigatus (setting [3]) was determined as 1.25 µg/mL (≈ 0.999 µM); with Candida albicans (setting [4]) it was 0.078 µg/mL (≈ 0.0623 µM); in the experiment with Cryptococcus neoformans (setting [5]), 0.02 µg/mL (≈ 0.016 µM). In the experiment with Mus musculus [2], this molecule displayed an ED50 above 5 mg/kg.

Consider `C/C=C1/NC(=O)[C@H]([C@H](C)O)NC(=O)[C@H](CCN)NC(=O)[C@H](CCCCN)NC(=O)[C@H](CC(=O)O)NC(=O)[C@@H](CCN)NC(=O)[C@@H](NC(=O)CC(O)C(O)CCCCCCCCCCC)COC(=O)[C@H]([C@H](O)CCl)NC(=O)[C@H]([C@H](O)C(=O)O)NC1=O` (stereo not given in full), for which the MIC is above 20 µg/mL in the experiment on Aspergillus fumigatus (setting [3]), 2.5 µg/mL (≈ 2.02 µM) with Candida albicans (setting [4]) and 1.25 µg/mL (≈ 1.01 µM) in the experiment on Cryptococcus neoformans (setting [5]).

In the case of `C/C=C1/NC(=O)[C@H]([C@H](C)O)NC(=O)[C@H](CCN)NC(=O)[C@H](CCCCN)NC(=O)[C@H](CC(=O)O)NC(=O)[C@@H](CCN)NC(=O)[C@@H](NC(=O)CC(O)CCCCCCCCCCC)COC(=O)[C@H]([C@H](O)CCl)NC(=O)[C@H]([C@H](O)C(=O)O)NC1=O` (stereo not given in full), the MIC with Aspergillus fumigatus (setting [3]) turned out to be 10 µg/mL (≈ 8.28 µM); in the experiment with Candida albicans (setting [4]), 0.156 µg/mL (≈ 0.129 µM); with Cryptococcus neoformans (setting [5]), 0.02 µg/mL (≈ 0.0166 µM). The molecule also came in with a 50% effective dose (ED50) with Mus musculus [2] of 3.5 mg/kg.

As for `C/C=C1/NC(=O)[C@H]([C@H](C)O)NC(=O)[C@H](CCN)NC(=O)[C@H](CCCCN)NC(=O)[C@H](CC(=O)O)NC(=O)[C@@H](CCN)NC(=O)[C@@H](NC(=O)C[C@H](O)CCCCCCCCCCCCC)COC(=O)[C@H]([C@H](O)CCl)NC(=O)[C@H]([C@H](O)C(=O)O)NC1=O` (stereo in doubt; form 1), the MIC in the experiment on Histoplasma capsulatum (setting [6]) was 0.156 µg/mL (≈ 0.126 µM); against Aspergillus fumigatus it was 0.312 µg/mL (≈ 0.252 µM); in the experiment with Candida albicans (setting [4]), 0.039 µg/mL (≈ 0.0316 µM); in the experiment with Candida parapsilosis (setting [7]), 0.039 µg/mL (≈ 0.0316 µM); with Cryptococcus neoformans (setting [5]), below 0.01 µg/mL.

Take `C/C=C1/NC(=O)[C@H]([C@H](C)O)NC(=O)[C@H](CCN)NC(=O)[C@H](CCCCN)NC(=O)[C@H](CC(=O)O)NC(=O)[C@@H](CCN)NC(=O)[C@@H](NC(=O)CC(O)CCCCCCCCCCCCC)COC(=O)[C@H]([C@H](O)CCl)NC(=O)[C@H]([C@H](O)C(=O)O)NC1=O` (stereo in doubt; form 1): the minimum inhibitory concentration (MIC) was 0.312 µg/mL (≈ 0.252 µM) in the experiment with Histoplasma capsulatum (setting [6]); 1.25 µg/mL (≈ 1.01 µM) with Aspergillus fumigatus (setting [3]); 0.156 µg/mL (≈ 0.126 µM) with Candida albicans (setting [4]); 0.156 µg/mL (≈ 0.126 µM) in the experiment with Candida parapsilosis (setting [7]); below 0.01 µg/mL with Cryptococcus neoformans (setting [5]).

As to `C/C=C1/NC(=O)[C@H]([C@H](C)O)NC(=O)[C@H](CCN)NC(=O)[C@H](CCCCN)NC(=O)[C@H](CC(=O)O)NC(=O)[C@@H](CCN)NC(=O)[C@@H](NC(=O)C[C@H](O)CCCCCCCCCCCCC)COC(=O)[C@H]([C@H](O)CCl)NC(=O)[C@H]([C@H](O)C(=O)O)NC1=O` (stereo in doubt; form 2), the minimal inhibitory concentration (MIC) came out at 0.156 µg/mL (≈ 0.126 µM) in the experiment with Histoplasma capsulatum, 0.625 µg/mL (≈ 0.506 µM) with Aspergillus fumigatus, 0.039 µg/mL (≈ 0.0316 µM) with Candida albicans and 0.02 µg/mL (≈ 0.0162 µM) in the experiment with Candida parapsilosis.

As for `C/C=C1/NC(=O)[C@H]([C@H](C)O)NC(=O)[C@H](CCN)NC(=O)[C@H](CCCCN)NC(=O)[C@H](CC(=O)O)NC(=O)[C@@H](CCN)NC(=O)[C@@H](NC(=O)CC(O)CCCCCCCCCCCCC)COC(=O)[C@H]([C@H](O)CCl)NC(=O)[C@H]([C@H](O)C(=O)O)NC1=O` (stereo in doubt; form 2), the MIC was determined as 0.625 µg/mL (≈ 0.506 µM) in the experiment on Aspergillus fumigatus, 0.156 µg/mL (≈ 0.126 µM) against Candida albicans and 0.005 µg/mL (≈ 0.00405 µM) against Cryptococcus neoformans. Also, the ED50 in the experiment with Mus musculus [2] came out at 2.5 mg/kg.

As a reminder, the MIC is the least concentration at which growth counts as inhibited. For orientation: ED50 means the midpoint of the dose-response relation. Higher therefore signals a need for a large dose.
